Assay results from ChEMBL document CHEMBL1133118 (J Med Chem, 2000).
Values belong to the compound of their own block, whether it stands above or below them.

How the values were obtained:
Adenosine receptor A3 [1] = biological target: T1, Adenosine receptor A3 (Homo sapiens, UniProt P0DMS8); assay: Displacement of [3H]MRE3008-F20 from human adenosine A3 receptor expressed in CHO cells; range 1.42-1.79; type: cell-based
T1 sequence (P0DMS8 whole entry): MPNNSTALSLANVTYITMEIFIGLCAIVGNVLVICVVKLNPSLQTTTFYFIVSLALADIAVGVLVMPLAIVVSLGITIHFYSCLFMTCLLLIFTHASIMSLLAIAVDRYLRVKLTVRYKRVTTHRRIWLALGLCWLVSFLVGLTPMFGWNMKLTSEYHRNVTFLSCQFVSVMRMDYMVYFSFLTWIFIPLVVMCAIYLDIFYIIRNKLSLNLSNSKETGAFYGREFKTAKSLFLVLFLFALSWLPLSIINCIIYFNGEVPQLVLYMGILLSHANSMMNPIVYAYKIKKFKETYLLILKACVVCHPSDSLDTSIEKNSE

Adenosine receptor A2a [2] = biological target: T2, Adenosine receptor A2a (Homo sapiens, UniProt P29274); assay: Displacement of [3H]-SCH- 58261 from human adenosine A2A receptor expressed in CHO cells; range 160-210; type: cell-based
Outline: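 CHO membranes expressing human A2A receptor (50 μg protein) in 50 mM Tris HCl, 10 mM MgCl2, pH 7.4, competed against [3H]SCH 58261. At least 6–8 test concentrations were used, with 60 min incubation at 25 °C. Nonspecific binding defined by 50 μM NECA; n=3-6.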

Adenosine receptor A3 [3] = biological target: T1, Adenosine receptor A3; assay: Inhibition of cAMP accumulation in CHO cells expressing human adenosine A3 receptor; range 10.8-21.5; type: functional, cell-based
[4] = biological target: T3, Adenosine receptor A3 (Homo sapiens) (UniProt P0DMS8); details: CHO, 1 uM
T3 sequence (whole entry): T1 sequence (P0DMS8 whole entry)

Adenosine receptor A2b [5] = biological target: T4, Adenosine receptor A2b (Homo sapiens, UniProt P29275); assay: Displacement of [3H]DPCPX from Adenosine A2b receptor expressed in […]; range 107-210; type: cell-based
T4 sequence (P29275 whole entry): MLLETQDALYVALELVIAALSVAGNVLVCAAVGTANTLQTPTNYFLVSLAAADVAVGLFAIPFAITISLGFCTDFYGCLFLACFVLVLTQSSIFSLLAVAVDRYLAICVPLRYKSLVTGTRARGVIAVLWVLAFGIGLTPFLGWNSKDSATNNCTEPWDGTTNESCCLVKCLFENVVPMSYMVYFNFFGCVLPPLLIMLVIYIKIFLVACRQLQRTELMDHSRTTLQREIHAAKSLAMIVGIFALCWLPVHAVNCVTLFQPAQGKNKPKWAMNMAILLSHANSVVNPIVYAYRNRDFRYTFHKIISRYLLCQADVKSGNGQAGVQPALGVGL

[6] = biological target: Adenosine receptors; A1 & A3 (Homo sapiens) (UniProt P30542+P0DMS8); assay: Ratio of binding affinity of human A1 receptor to that of human A3 receptor; type: protein assay
Outline: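 Ki ratio from displacement in CHO membranes, 6–8 concentrations, n=3-6, filtration counting. A1: 1 nM [3H]DPCPX, 50 μg protein, 120 min at 25 °C, nonspecific with 10 μM CHA. A3: 1 nM [3H]MRE3008-F20, 50 μg protein, Tris/10 mM MgCl2 pH 7.4, 120 min at 4 °C, nonspecific with 1 μM MRE3008-F20.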

[7] = biological target: Adenosine receptors; A2b & A3 (Homo sapiens) (UniProt P29275+P0DMS8); assay: Ratio of binding affinity of human A2B receptor to that of human A3 receptor; type: protein assay
Outline: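 Ki ratio, n=3-6, 6–8 concentrations. A2B in HEK-293 membranes (20 μg): 40 nM [3H]DPCPX, 50 mM Tris HCl, 10 mM MgCl2, 1 mM EDTA, 0.1 mM benzamidine pH 7.4, 2 IU/mL adenosine deaminase, 60 min at 25 °C, nonspecific with 100 μM NECA. A3 in CHO membranes (50 μg): 1 nM [3H]MRE3008-F20, 120 min at 4 °C.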

Adenosine receptor A2b [8] = biological target: T4, Adenosine receptor A2b; assay: Displacement of [3H]-DPCPX from Adenosine A2b receptor expressed in CHO cells; range 8-18; type: cell-based; details: in the assay text read “HEK-293 cells” for “CHO cells”
Outline: (§1)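 Human recombinant A2B receptor was expressed in HEK-293 cell membranes (20 μg protein). Incubated with 40 nM [3H]DPCPX in 50 mM Tris HCl, 10 mM MgCl2, 1 mM EDTA, 0.1 mM benzamidine, pH 7.4, with 2 IU/mL adenosine deaminase, at least 6–8 test concentrations, 60 min, 25 °C. Nonspecific binding was taken with 100 μM NECA; n=3-6.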

Adenosine receptor A2a [9] = biological target: T2, Adenosine receptor A2a; assay: Displacement of [3H]-SCH- 58261 from human adenosine A2A receptor expressed in CHO cells; range 0.65-1.06; type: cell-based
Outline: (§2)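 Membranes from CHO cells stably expressing human A2A receptor, grown in DMEM/F12 without nucleosides, resuspended in 50 mM Tris HCl, 10 mM MgCl2, pH 7.4; 50 μg protein/assay. Competition with [3H]SCH 58261 at 6–8 or more compound concentrations, 60 min at 25 °C; nonspecific binding with 50 μM NECA. Filtration on GF/B filters, scintillation counting; n=3-6.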

Adenosine receptor A1 [10] = biological target: T5, Adenosine receptor A1 (Homo sapiens, UniProt P30542); assay: Displacement of [3H]DPCPX from human adenosine A1 receptor expressed in CHO cells; range 4.72-6.23; type: cell-based
T5 sequence (P30542 whole entry): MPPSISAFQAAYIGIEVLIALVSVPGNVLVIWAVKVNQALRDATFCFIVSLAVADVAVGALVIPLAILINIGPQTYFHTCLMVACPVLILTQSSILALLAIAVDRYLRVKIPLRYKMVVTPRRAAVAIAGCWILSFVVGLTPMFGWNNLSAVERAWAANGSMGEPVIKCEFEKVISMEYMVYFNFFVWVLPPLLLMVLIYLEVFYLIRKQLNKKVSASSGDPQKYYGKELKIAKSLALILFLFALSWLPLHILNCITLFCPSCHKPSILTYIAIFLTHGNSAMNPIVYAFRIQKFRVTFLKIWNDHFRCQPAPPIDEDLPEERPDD

[11] = biological target: T3, Adenosine receptor A3 (Homo sapiens); assay: Percentage of blockade by 1 uM of the inhibition by 100 nM IB-MECA-inhibited cAMP accumulation in CHO cells expressing human adenosine A3 receptor.; type: functional, cell-based
Outline: (§3)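 CHO cells stably expressing human A3 receptor; membranes in 50 mM Tris HCl, 10 mM MgCl2, 1 mM EDTA pH 7.4 with 5 μM GTP, 0.5 mM […] and 2.0 IU/mL adenosine deaminase. Preincubated 10 min at 37 °C, then IB-MECA (100 nM) and/or antagonist with 1 mM ATP and 10 μM forskolin for 10 min. Boiled 2 min. cAMP read by [3H]cAMP competition with adrenal binding protein.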

Adenosine receptor A3 [12] = biological target: T1, Adenosine receptor A3; assay: Displacement of [3H]MRE3008-F20 from human adenosine A3 receptor expressed in CHO cells; range 691-952; type: cell-based
Adenosine receptor A2b [13] = biological target: T4, Adenosine receptor A2b; assay: Displacement of [3H]DPCPX from Adenosine A2b receptor expressed in […]; range 19-27; type: cell-based
Adenosine receptor A2a [14] = biological target: T2, Adenosine receptor A2a; assay: biochemical
[15] = biological target: T3, Adenosine receptor A3 (Homo sapiens); assay: Percent reversal of 100 nM IB-MECA-inhibited cAMP accumulation in CHO cells expressing human adenosine A3 receptor at 1 uM; range 92-102; type: functional, cell-based; outline: as §3
Adenosine receptor A1 [16] = biological target: T5, Adenosine receptor A1; assay: Displacement of [3H]DPCPX from human adenosine A1 receptor expressed in CHO cells; range 6.5-8.7; type: cell-based
Adenosine receptor A3 [17] = biological target: T1, Adenosine receptor A3; assay: Inhibition of cAMP accumulation in CHO cells expressing human adenosine A3 receptor; range 1.1-3.8; type: functional, cell-based
Adenosine receptor A2b [18] = biological target: T4, Adenosine receptor A2b; assay: Displacement of [3H]DPCPX from Adenosine A2b receptor expressed in […]; range 188-320; type: cell-based; outline: as §1
Adenosine receptor A3 [19] = biological target: T1, Adenosine receptor A3; assay: Displacement of [3H]MRE3008-F20 from human adenosine A3 receptor expressed in CHO cells; range 0.51-0.70; type: cell-based
Adenosine receptor A3 [20] = biological target: T1, Adenosine receptor A3; assay: Inhibition of cAMP accumulation in CHO cells expressing human adenosine A3 receptor; range 2.5-9.3; type: functional, cell-based
Adenosine receptor A2b [21] = biological target: T4, Adenosine receptor A2b; assay: Displacement of [3H]DPCPX from Adenosine A2b receptor expressed in […]; range 70-94; type: cell-based
Adenosine receptor A3 [22] = biological target: T1, Adenosine receptor A3; assay: Displacement of [3H]MRE3008-F20 from human adenosine A3 receptor expressed in CHO cells; […]; type: cell-based
Adenosine receptor A3 [23] = biological target: T1, Adenosine receptor A3; assay: Inhibition of cAMP accumulation in CHO cells expressing human adenosine A3 receptor; type: functional, cell-based
Adenosine receptor A2b [24] = biological target: T4, Adenosine receptor A2b; assay: Displacement of [3H]-DPCPX from Adenosine A2b receptor expressed in […]; range 7.4-11.3; type: cell-based
Adenosine receptor A1 [25] = biological target: T5, Adenosine receptor A1; assay: Displacement of [3H]DPCPX from human adenosine A1 receptor expressed in CHO cells; range 1.72-2.36; type: cell-based
[26] = biological target: T3, Adenosine receptor A3 (Homo sapiens); assay: Percent reversal of 100 nM IB-MECA-inhibited cAMP accumulation in CHO cells expressing human adenosine A3 receptor at 1 uM; type: functional, cell-based; outline: as §3
Adenosine receptor A3 [27] = biological target: T1, Adenosine receptor A3; assay: Displacement of [3H]MRE3008-F20 from human adenosine A3 receptor expressed in CHO cells; range 664-738; type: cell-based
[28] = biological target: T3, Adenosine receptor A3 (Homo sapiens); details: CHO, 1 uM; remark: listed apart in the source
Adenosine receptor A3 [29] = biological target: T1, Adenosine receptor A3; assay: Displacement of [3H]MRE3008-F20 from human adenosine A3 receptor expressed in CHO cells; range 33-48; type: cell-based
Adenosine receptor A2a [30] = biological target: T2, Adenosine receptor A2a; assay: Displacement of [3H]-SCH- 58261 from human adenosine A2A receptor expressed in CHO cells; range 85-164; type: cell-based; outline: as §2
Adenosine receptor A1 [31] = biological target: T5, Adenosine receptor A1; assay: Displacement of [3H]DPCPX from human adenosine A1 receptor expressed in CHO cells; range 83-120; type: cell-based
Adenosine receptor A2b [32] = biological target: T4, Adenosine receptor A2b; assay: Displacement of [3H]DPCPX from Adenosine A2b receptor expressed in […]; range 55-68; type: cell-based; outline: as §1

T2 sequence (P29274 whole entry): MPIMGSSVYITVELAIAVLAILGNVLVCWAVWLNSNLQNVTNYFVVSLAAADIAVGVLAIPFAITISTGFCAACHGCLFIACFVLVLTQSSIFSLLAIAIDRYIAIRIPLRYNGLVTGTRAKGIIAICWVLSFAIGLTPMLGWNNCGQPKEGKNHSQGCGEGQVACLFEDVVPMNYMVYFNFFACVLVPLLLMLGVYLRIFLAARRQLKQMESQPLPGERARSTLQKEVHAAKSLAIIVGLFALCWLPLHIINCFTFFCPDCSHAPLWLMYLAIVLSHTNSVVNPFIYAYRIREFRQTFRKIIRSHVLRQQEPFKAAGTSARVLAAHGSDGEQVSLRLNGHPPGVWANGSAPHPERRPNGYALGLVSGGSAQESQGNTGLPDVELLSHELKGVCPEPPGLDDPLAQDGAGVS

- Ki (Adenosine receptor A3 [1]): 1.6 nM
- Ki (Adenosine receptor A2a [2]): 180 nM
- IC50 (Adenosine receptor A3 [3]): 14.8 nM
- inhibition [4]: 68%
- Ki (Adenosine receptor A2b [5]): 150 nM
- Ratio [6]: 155
- Ratio [7]: 93.7
Compound: CCn1cc2c(nc(NC(=O)Nc3cccc(Cl)c3)n3nc(-c4ccco4)nc23)n1

- Ki (Adenosine receptor A2b [8]): 12 nM
- Ki (Adenosine receptor A2a [9]): 0.8 nM
- Ki (Adenosine receptor A1 [10]): 5.42 nM
- inhibition [11]: 12%
- Ratio [6]: 0.006
- Ratio [7]: 0.014
- Ki (Adenosine receptor A3 [12]): 811 nM
Compound: CC(C)=CCn1cc2c(nc(N)n3nc(-c4ccco4)nc23)n1

Compound: COc1ccc(NC(=O)Nc2nc3ccc(Cl)cc3c3nc(-c4ccco4)nn23)cc1
- Ki (Adenosine receptor A2b [13]): 22 nM
- Ki (Adenosine receptor A2a [14]): 9.4 nM
- Ratio [6]: 43
- Ratio [7]: 158
- inhibition [15]: 97%
- Ki (Adenosine receptor A1 [16]): 7.6 nM
- IC50 (Adenosine receptor A3 [17]): 2 nM

- Ki (Adenosine receptor A2b [18]): 245 nM
- Ki (Adenosine receptor A3 [19]): 0.6 nM
- IC50 (Adenosine receptor A3 [20]): 4.8 nM
- Ratio [6]: 1710
- Ratio [7]: 408
Compound: CCn1cc2c(nc(NC(=O)Nc3ccc(OC)cc3)n3nc(-c4ccco4)nc23)n1

- Ki (Adenosine receptor A2b [21]): 81 nM
- Ki (Adenosine receptor A3 [22]): 0.98 nM
- Ratio [6]: 205
- Ratio [7]: 82.6
- IC50 (Adenosine receptor A3 [23]): 13.9 nM
Compound: COc1ccc(NC(=O)Nc2nc3nn(CCc4ccccc4)cc3c3nc(-c4ccco4)nn23)cc1

Compound: CC(C)CCn1cc2c(nc(N)n3nc(-c4ccco4)nc23)n1
- Ki (Adenosine receptor A2b [24]): 9.1 nM
- Ratio [6]: 0.002
- Ratio [7]: 0.013
- Ki (Adenosine receptor A1 [25]): 2 nM
- inhibition [26]: 14%
- Ki (Adenosine receptor A3 [27]): 700 nM

- inhibition [28]: 45%
- Ki (Adenosine receptor A3 [29]): 40 nM
- Ki (Adenosine receptor A2a [30]): 115 nM
- Ratio [6]: 2.5
- Ki (Adenosine receptor A1 [31]): 100 nM
- Ratio [7]: 1.5
- Ki (Adenosine receptor A2b [32]): 61 nM
Compound: CC(C)CCn1cc2c(nc(NC(=O)Nc3cccc(Cl)c3)n3nc(-c4ccco4)nc23)n1
